Where two headings read alike, the source gives them in different places.
How the values were obtained:
[1] = low solubility and low permeability; cited from earlier work
[2] = tested on: MCF-7 human breast cancer cells; experiment: In vitro cytotoxicity, MTT assay; format: cell-based; conditions: read-out: mean IC50
Summary of the method: (§1)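 Cells kept in phenol red-free DMEM with 10% FBS, L-glutamine and antibiotics at 37 °C, 5% CO2, then seeded in 96-well plates. They were exposed to a range of test compound concentrations (free drug in DMSO or micellar formulations) for 24, 48 or 72 h. Next, 0.5 mg/mL MTT for 2 h, absorbance read at 550 nm. Viability expressed as % of untreated control wells.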

[3] = tested on: MDA-MB-231 human breast cancer cells; experiment: In vitro cytotoxicity, MTT assay; format: cell-based; conditions: read-out: mean IC50
Summary of the method: as §1

[4] = biological target: T1, bovine serum albumin (BSA) (Bos taurus, UniProt P02769); experiment: Protein adsorption to micelles: incubation with BSA, DLS and TEM; format: physicochemical
T1 sequence (P02769 25-607): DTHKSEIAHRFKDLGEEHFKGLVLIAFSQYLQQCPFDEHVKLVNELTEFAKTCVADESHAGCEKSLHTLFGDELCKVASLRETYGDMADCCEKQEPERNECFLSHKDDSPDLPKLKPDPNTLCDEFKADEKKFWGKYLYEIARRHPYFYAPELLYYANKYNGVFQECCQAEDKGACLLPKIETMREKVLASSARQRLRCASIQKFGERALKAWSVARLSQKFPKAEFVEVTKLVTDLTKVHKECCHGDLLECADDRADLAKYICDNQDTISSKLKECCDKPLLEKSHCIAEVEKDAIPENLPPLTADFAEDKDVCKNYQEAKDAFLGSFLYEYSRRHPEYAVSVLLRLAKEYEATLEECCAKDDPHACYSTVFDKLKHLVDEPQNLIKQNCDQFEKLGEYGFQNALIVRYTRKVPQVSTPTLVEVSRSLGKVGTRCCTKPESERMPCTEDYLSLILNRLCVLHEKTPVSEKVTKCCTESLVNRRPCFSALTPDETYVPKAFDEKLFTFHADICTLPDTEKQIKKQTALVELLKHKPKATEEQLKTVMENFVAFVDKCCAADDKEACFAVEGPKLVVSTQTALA
Summary of the method: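 Drug-loaded micelles were incubated with 45 mg/mL bovine serum albumin in 0.01 M PBS (pH 7.4) at 37 °C for 8 h, with BSA alone and micelles alone incubated in PBS as controls. Hydrodynamic size and polydispersity were read by DLS (n = 3, mean ± SD). For TEM, samples settled 20 s on carbon-coated grids and were negatively stained with 2% phosphotungstic acid in PBS, pH 7.0.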

[5] = biological target: T1, bovine serum albumin (BSA); conditions: ref Liu et al., 2005; cited from earlier work

Row | Compound | biopharmaceutical classification system (BCS) class [1] | IC50 ([2]; MCF7, 24 h) [nM] | IC50 ([2]; MCF7, 48 h) [nM] | IC50 ([2]; MCF7, 72 h) [nM] | IC50 ([3]; MDA-MB-231, 24 h) [nM] | IC50 ([3]; MDA-MB-231, 48 h) [nM] | IC50 ([3]; MDA-MB-231, 72 h) [nM] | Size (hydrodynamic) ([4]; 8-h incubation at 37 °C in 0.01 M PBS pH 7.4, sample alone) [nm] | Polydispersity ([4]; 8-h incubation at 37 °C in PBS, sample alone) | hydrodynamic diameter [5] [nm]
1 | CC(=O)O[C@H]1C(=O)[C@@]2(C)[C@H]([C@H](OC(=O)c3ccccc3)[C@]3(O)C[C@H](OC(=O)[C@H](O)[C@@H](NC(=O)c4ccccc4)c4ccccc4)C(C)=C1C3(C)C)[C@]1(OC(C)=O)CO[C@@H]1C[C@@H]2O [Free PTX (in DMSO), Paclitaxel] | class IV | > 1000 | 384 | 297 | 21.6 | 10.8 | 9.7 | – | – | –
2 | bovine serum albumin [BSA] | – | – | – | – | – | – | – | 8.2 ± 0.1 | 0.236 ± 0.019 | 7.9 ± 0.4

Source: article PMC11152975 (International Journal of Pharmaceutics: X, 2024)
